We go through eight compounds from ChEMBL document CHEMBL1148553, “C8c-C15 monoseco-analogues of the phenanthroquinolizidine alkaloids julandine and cryptopleurine exhibiting potent anti-angiogenic properties” (Bioorg Med Chem Lett, 2006).

One experiment concerns HCT-15. As to the kind of experiment: Cytotoxicity against human colon carcinoma, HCT15 cells. Format: functional, cell-based. In short, it runs like this: (§1)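 Dose-response proliferation assay over 0.16 to 20 µM (final) in tissue-culture plates. Cells were incubated 72 h at 37 °C in 5% CO2, and inhibition was read as Alamar Blue conversion by fluorescence at excitation/emission 544/590 nm.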

The subject of the next experiment is KHOS/NP. As to the kind of experiment: Cytotoxicity against human osteosarcoma, KHOS-NP cells. The class given is functional, cell-based. A digest of the protocol:
as §1

Another experiment has as its system PA-1. The experiment in a line: Cytotoxicity against human ovarian teratocarcinoma, PA1 cells. Format: functional, cell-based. In short, it runs like this: as §1
The next experiment relates to TF-1. As to the kind of experiment: Cytotoxicity against human erythroleukemia TF1 cells. The class given is functional, cell-based. A digest of the protocol: as §1
Another experiment deals with CTLL. As to the kind of experiment: Cytotoxicity against murine cytotoxic T cells, CTLL2. The class given is functional, cell-based. As to conditions: Mus musculus. A digest of the protocol:
as §1

In the next experiment the test system is A549. As to the kind of experiment: Cytotoxicity against human lung carcinoma, A549 cells. The class given is functional, cell-based. A digest of the protocol:
as §1

Another experiment has as its system Ramos. The experiment in a line: Cytotoxicity against human Burkitt lymphoma, RAMOS cells. The class given is functional, cell-based. A digest of the protocol: as §1
For a further experiment, the system named is A-375. As to the kind of experiment: Cytotoxicity against human melanoma, A375 cells. The class given is functional, cell-based. In short, it runs like this:
as §1

For experiment [1], the species on record is Rattus norvegicus. As to the kind of experiment: Inhibition of blood vessel growth in rat aorta at 10 ug/mL. The class given is functional. A digest of the protocol: (§2)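 In vitro angiogenesis assay using rat aorta blood vessel fragments, with compounds dissolved in DMSO. The read-out is percent inhibition of blood vessel growth at each fixed test concentration.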

The test system of another experiment is MES-SA. As to the kind of experiment: Cytotoxicity against human uterine sarcoma, MES-SA cells. The class given is functional, cell-based. A digest of the protocol: as §1
Another experiment concerns Daudi. The experiment in a line: Cytotoxicity against human Burkitt lymphoma, DAUDI cells. Format: functional, cell-based. In short, it runs like this:
as §1

The next experiment has as its system BT-20. As to the kind of experiment: Cytotoxicity against human breast carcinoma, BT20 cells. Format: functional, cell-based. A digest of the protocol:
as §1

Experiment [2] is filed under the species Rattus norvegicus. As to the kind of experiment: Inhibition of blood vessel growth in rat aorta at 1 ug/mL. Format: functional. In short, it runs like this: as §2
The test system of the next experiment is HepG2. The experiment in a line: Cytotoxicity against human hepatoma, HEPG2 cells. Format: functional, cell-based. In short, it runs like this: as §1
The next experiment deals with MES-SA/Dx5. The experiment in a line: Cytotoxicity against human uterine sarcoma, MES-SA-Dx5 cells derived from MES-SA. The class given is functional, cell-based. In short, it runs like this:
as §1

The subject of a further experiment is BUD-8. As to the kind of experiment: Cytotoxicity against human fibroblast, BUD8 cells. Format: functional, cell-based. A digest of the protocol:
as §1

For a further experiment, the system named is HT-1376. As to the kind of experiment: Cytotoxicity against human bladder carcinoma, HT1376 cells. Format: functional, cell-based. A digest of the protocol:
as §1

Another experiment has as its system HEK293. As to the kind of experiment: Cytotoxicity against HEK293 cells. The class given is functional, cell-based. As to conditions: Homo sapiens. A digest of the protocol: as §1
A further experiment relates to A-431. As to the kind of experiment: Cytotoxicity against human epidermoid carcinoma, A431 cells. The class given is functional, cell-based. In short, it runs like this:
as §1

The species named for experiment [3] is Rattus norvegicus. As to the kind of experiment: Inhibition of blood vessel growth in rat aorta at 100 ug/mL. The class given is functional. A digest of the protocol:
as §2

Another experiment relates to MAT-Ly-Lu. As to the kind of experiment: Cytotoxicity against rat prostate carcinoma, MatLyLu cells. Format: functional, cell-based. A digest of the protocol: as §1
The species named for experiment [4] is Rattus norvegicus. The experiment in a line: Inhibition of blood vessel growth in rat aorta at 0.1 ug/mL. The class given is functional. In short, it runs like this: as §2

For `COc1ccc(/C=C(/CN2CCCC[C@H]2C)c2ccc(O)cc2)cc1OC`, the IC50 with HCT-15, with KHOS/NP, in the experiment on PA-1, in the experiment with TF-1, in the experiment with CTLL and in the experiment on A549 was more than 20 µM each time. For the same compound, the IC50 in the experiment on Ramos, in the experiment on A-375, in the experiment on MES-SA, in the experiment with Daudi, with BT-20 and in the experiment on HepG2 was more than 20 µM throughout. In addition, the IC50 with MES-SA/Dx5, with BUD-8, in the experiment with HT-1376, in the experiment on HEK293, in the experiment with A-431 and in the experiment with MAT-Ly-Lu was more than 20 µM in each case. In the experiment listed under Rattus norvegicus [1], this compound came in with an inhibition at 10 µg/mL of 65%. In addition, 1 µg/mL produced 43% inhibition in the experiment filed under Rattus norvegicus [2]. In addition, 100 µg/mL produced 100% inhibition in the experiment filed under Rattus norvegicus [3].

For the compound `COc1cc2cc(CN3CCCC[C@@H]3C)c3ccc(O)cc3c2cc1OC`, the IC50 amounted to 8.41 µM in the experiment on HCT-15; 15.4 µM with KHOS/NP; 8 µM with PA-1; 9.8 µM in the experiment with TF-1; 9.09 µM with CTLL; 16.6 µM with A549. Moreover, the IC50 in the experiment with Ramos was 18.2 µM; in the experiment on A-375 it was 11.2 µM; in the experiment on MES-SA, 14.1 µM; in the experiment with Daudi, 13.5 µM; with BT-20, 13.7 µM; in the experiment with HepG2 it was 8.33 µM. The IC50 in the experiment on MES-SA/Dx5 is 11.8 µM; in the experiment with BUD-8, 18.2 µM; in the experiment on HT-1376, 8.31 µM; in the experiment on HEK293 it was 14.8 µM; in the experiment with A-431, 13.8 µM; in the experiment with MAT-Ly-Lu, more than 20 µM. The inhibition at 10 µg/mL in the experiment listed under Rattus norvegicus [1] is 74%. The inhibition at 0.1 µg/mL in the experiment listed under Rattus norvegicus [4] came to 35%. Moreover, the inhibition at 1 µg/mL in the experiment listed under Rattus norvegicus [2] turned out to be 58%. Further, testing at 100 µg/mL in the experiment listed under Rattus norvegicus [3] gave an inhibition of 100%.

As for `COc1ccc(/C=C(/CN2CCCC[C@@H]2C)c2ccc(O)cc2)cc1OC`, the IC50 in the experiment with HCT-15, with KHOS/NP, in the experiment on PA-1, with TF-1, with CTLL and in the experiment on A549 was more than 20 µM each time. Moreover, the IC50 in the experiment with Ramos, in the experiment with A-375, in the experiment on MES-SA, in the experiment on Daudi, in the experiment with BT-20 and in the experiment on HepG2 was more than 20 µM in each case. Also, the IC50 in the experiment with MES-SA/Dx5, with BUD-8, in the experiment with HT-1376, in the experiment with HEK293, with A-431 and in the experiment with MAT-Ly-Lu was more than 20 µM in each case. The compound also displayed an inhibition at 10 µg/mL in the experiment listed under Rattus norvegicus [1] of 42%. Besides, testing at 0.1 µg/mL in the experiment filed under Rattus norvegicus [4] gave an inhibition of 31%. Moreover, in the experiment filed under Rattus norvegicus [2], the inhibition at 1 µg/mL came to 53%. This compound also returned an inhibition at 100 µg/mL in the experiment filed under Rattus norvegicus [3] of 100%.

With `COc1ccc(/C(=C\c2ccc(OC)c(OC)c2)CN2CCCC[C@@H]2C)cc1`, the IC50 with HCT-15, in the experiment with KHOS/NP, in the experiment with PA-1, with TF-1, with CTLL and with A549 was more than 20 µM each time. Further, the IC50 with Ramos, in the experiment with A-375, in the experiment on MES-SA, with Daudi, in the experiment on BT-20 and with HepG2 was more than 20 µM each time. For the same compound, the IC50 with MES-SA/Dx5, in the experiment with BUD-8, in the experiment on HT-1376, with HEK293, with A-431 and in the experiment with MAT-Ly-Lu was more than 20 µM throughout. This compound yielded an inhibition at 10 µg/mL in the experiment listed under Rattus norvegicus [1] of 43%. In the experiment listed under Rattus norvegicus [4], this compound had an inhibition at 0.1 µg/mL of 22%. This compound also showed an inhibition at 1 µg/mL in the experiment listed under Rattus norvegicus [2] of 68%. Moreover, in the experiment filed under Rattus norvegicus [3], testing at 100 µg/mL gave an inhibition of 100%.

In the case of `COc1cc2cc(CN3CCCC[C@H]3C)c3ccc(O)cc3c2cc1OC`, the IC50 is 7.97 µM in the experiment with HCT-15; 13.4 µM with KHOS/NP; 8.4 µM with TF-1; 8.1 µM in the experiment with CTLL; 15.2 µM with A549; 9.38 µM in the experiment on A-375. For the same compound, the IC50 in the experiment on BT-20 is 11.6 µM; with HT-1376 it was 6.04 µM; with A-431 it was 20 µM; in the experiment on MAT-Ly-Lu it was more than 20 µM. Moreover, at 10 µg/mL the inhibition in the experiment filed under Rattus norvegicus [1] was 85%. In the experiment filed under Rattus norvegicus [4], the inhibition at 0.1 µg/mL worked out at 18%. In the experiment listed under Rattus norvegicus [2], the inhibition at 1 µg/mL turned out to be 47%. In the experiment listed under Rattus norvegicus [3], this compound gave an inhibition at 100 µg/mL of 100%.

Take `COc1ccc2c(CN3CCCC[C@H]3C)cc3cc(OC)c(OC)cc3c2c1`: the IC50 in the experiment on HCT-15 came out at 8.33 µM; with KHOS/NP, 14 µM; with PA-1 it was 7.27 µM; in the experiment on TF-1, 7.65 µM; with CTLL, 8.1 µM; with A549, 12 µM. For the same compound, the IC50 with Ramos worked out at 15.5 µM; in the experiment on A-375, 10.1 µM; in the experiment on MES-SA it was 9.04 µM; with Daudi it was 12 µM; in the experiment with BT-20, 10.9 µM; in the experiment with HepG2, 7.27 µM. The IC50 with MES-SA/Dx5 was 8.46 µM; with BUD-8, more than 20 µM; with HT-1376, 9.51 µM; in the experiment with HEK293 it was 17.1 µM; in the experiment with A-431, 8.09 µM; in the experiment with MAT-Ly-Lu, 15 µM. In the experiment filed under Rattus norvegicus [1], the inhibition at 10 µg/mL was determined as 100%. Moreover, the inhibition at 0.1 µg/mL in the experiment listed under Rattus norvegicus [4] came to 29%. Moreover, the inhibition at 1 µg/mL in the experiment filed under Rattus norvegicus [2] amounted to 48%.

As for `COc1ccc(/C(=C\c2ccc(OC)c(OC)c2)CN2CCCC[C@H]2C)cc1`, the IC50 in the experiment on HCT-15, in the experiment with KHOS/NP, in the experiment with PA-1, in the experiment on TF-1, in the experiment on CTLL and with A549 was more than 20 µM each time. Besides, the IC50 in the experiment with Ramos, in the experiment on A-375, in the experiment on MES-SA, in the experiment with Daudi, with BT-20 and with HepG2 was more than 20 µM each time. The IC50 in the experiment on MES-SA/Dx5, in the experiment with BUD-8, in the experiment on HT-1376, with HEK293, in the experiment on A-431 and in the experiment with MAT-Ly-Lu was more than 20 µM throughout. The inhibition at 10 µg/mL in the experiment listed under Rattus norvegicus [1] came out at 62%. In addition, in the experiment listed under Rattus norvegicus [4], the inhibition at 0.1 µg/mL came out at 36%. In the experiment listed under Rattus norvegicus [2], this compound displayed an inhibition at 1 µg/mL of 59%. The compound further showed an inhibition at 100 µg/mL in the experiment filed under Rattus norvegicus [3] of 100%.

Regarding `COc1ccc2c(CN3CCCC[C@@H]3C)cc3cc(OC)c(OC)cc3c2c1`, the IC50 with HCT-15 was found to be 7.82 µM; in the experiment with KHOS/NP it was 12.3 µM; with PA-1, 7.38 µM; in the experiment with TF-1 it was 7.2 µM; with CTLL, 7.61 µM; in the experiment with A549, 11.2 µM. The IC50 in the experiment with Ramos was more than 20 µM; in the experiment on A-375 it was 8.96 µM; in the experiment with MES-SA, 10.1 µM; in the experiment with Daudi, 9.08 µM; in the experiment with BT-20 it was 10.2 µM; with HepG2 it was 8.12 µM. For the same compound, the IC50 is 11.7 µM in the experiment on MES-SA/Dx5; more than 20 µM in the experiment with BUD-8; 9.68 µM in the experiment with HT-1376; 15.5 µM in the experiment with HEK293; 8.12 µM in the experiment with A-431; 15 µM in the experiment with MAT-Ly-Lu. The compound further registered an inhibition at 10 µg/mL in the experiment filed under Rattus norvegicus [1] of 100%. In the experiment listed under Rattus norvegicus [4], this compound displayed an inhibition at 0.1 µg/mL of 17%. Moreover, in the experiment listed under Rattus norvegicus [2], at 1 µg/mL the inhibition was 42%. This compound showed an inhibition at 100 µg/mL in the experiment listed under Rattus norvegicus [3] of 100%.
